Assay [1] has as its system P388. The assay is described as follows: In vivo inhibitory activity against P388 murine leukemia cells and the ratio of medium survival time expressed as percent of untreated controls (%T/C) at doses of 6.25,3.12,1.56mg/kg (7/7*). The format is functional, Mus musculus.
Assay [2] concerns P388. The experiment in a line: In vivo inhibitory activity against P388 murine leukemia cells and the ratio of medium survival time expressed as percent of untreated controls (%T/C) at dose of 50 mg/kg (7/7*). The format is functional, Mus musculus.
Assay [3] in a line: The capacity to stimulate NADH oxidation was determined. The format is functional. Put shortly:
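Cell-free NADH oxidation in 1 mL of 0.05 M Tris-HCl, pH 7.2, with 100 µM compound (hydrochloride), 100 µM NADH and 1 unit/mL NADH dehydrogenase. NADH consumption started by adding the enzyme. Rate expressed as µmol/min.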

The next assay concerns L1210. The assay is described as follows: Effective concentration against inhibition of L1210 mouse leukemia cells in tissue culture. The format is functional, cell-based. In a few lines: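 L1210 mouse leukemia cells seeded at 0.05 × 10^6 cells/mL. Compounds, as hydrochlorides dissolved in 50% ethanol, added at four concentrations. Growth over 48 h measured by cellular protein content. EC50 taken as the concentration giving 50% inhibition of 48-h growth.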

Assay [4] has as its system P388. The assay is described as follows: In vivo inhibitory activity against P388 murine leukemia cells and the ratio of medium survival time expressed as percent of untreated controls (%T/C) at dose of 12.5 mg/kg (7/7*). The format is functional, Mus musculus.
Assay [5] has as its system P388. The experiment in a line: In vivo inhibitory activity against P388 murine leukemia cells and the ratio of medium survival time expressed as percent of untreated controls (%T/C) at dose of 25 mg/kg (7/7*). It is filed as functional, Mus musculus.
Assay [6] concerns P388. The experiment in a line: In vivo inhibitory activity against P388 murine leukemia cells and the ratio of medium survival time expressed as percent of untreated controls (%T/C) at dose of 3.78, 1.87 mg/kg (7/7*). It is filed as functional, Mus musculus.
Assay [7] relates to P388. The assay is described as follows: In vivo inhibitory activity against P388 murine leukemia cells and the ratio of medium survival time expressed as percent of untreated controls (%T/C) at dose of 15 mg/kg (7/7*). The format is functional, Mus musculus.
Assay [8] relates to P388. The experiment in a line: In vivo inhibitory activity against P388 murine leukemia cells and the ratio of medium survival time expressed as percent of untreated controls (%T/C) at dose of 7.5 mg/kg (7/7*). It is filed as functional, Mus musculus.
In assay [9] the test system is P388. The assay is described as follows: In vivo inhibitory activity against P388 murine leukemia cells and the ratio of medium survival time expressed as percent of untreated controls (%T/C) at doses of 60,30mg/kg (7/7*). The format is functional, Mus musculus.
Assay [10] concerns P388. The assay is described as follows: In vivo inhibitory activity against P388 murine leukemia cells and the ratio of medium survival time expressed as percent of untreated controls (%T/C) at dose of 5 mg/kg (7/7*). It is filed as functional, Mus musculus.
For assay [11], the system named is P388. The assay is described as follows: In vivo inhibitory activity against P388 murine leukemia cells and the ratio of medium survival time expressed as percent of untreated controls (%T/C) at dose of 10 mg/kg (7/7*). It is filed as functional, Mus musculus.
The test system of assay [12] is P388. The experiment in a line: In vivo inhibitory activity against P388 murine leukemia cells and the ratio of medium survival time expressed as percent of untreated controls (%T/C) at dose of 2.5 mg/kg (7/7*). The format is functional, Mus musculus.
Assay [13] deals with P388. The assay is described as follows: In vivo inhibitory activity against P388 murine leukemia cells and the ratio of medium survival time expressed as percent of untreated controls (%T/C) at doses of 80,40,20mg/kg (7/7*). The format is functional, Mus musculus.
Assay [14] deals with P388. The assay is described as follows: In vivo inhibitory activity against P388 murine leukemia cells and the ratio of medium survival time expressed as percent of untreated controls (%T/C) at dose of 80 mg/kg (5/6*). The format is functional, Mus musculus.
In assay [15] the test system is P388. The experiment in a line: In vivo inhibitory activity against P388 murine leukemia cells and the ratio of medium survival time expressed as percent of untreated controls (%T/C) at dose of 40 mg/kg (6/6*). The format is functional, Mus musculus.
Assay [16] deals with P388. The assay is described as follows: In vivo inhibitory activity against P388 murine leukemia cells and the ratio of medium survival time expressed as percent of untreated controls (%T/C) at dose of 10 mg/kg (6/6*). It is filed as functional, Mus musculus.
Assay [17] relates to P388. The experiment in a line: In vivo inhibitory activity against P388 murine leukemia cells and the ratio of medium survival time expressed as percent of untreated controls (%T/C) at dose of 2.5 mg/kg (6/6*). It is filed as functional, Mus musculus.
Assay [18] concerns P388. The experiment in a line: In vivo inhibitory activity against P388 murine leukemia cells and the ratio of medium survival time expressed as percent of untreated controls (%T/C) at dose of 5 mg/kg (6/6*). The format is functional, Mus musculus.
The subject of assay [19] is P388. The experiment in a line: In vivo inhibitory activity against P388 murine leukemia cells and the ratio of medium survival time expressed as percent of untreated controls (%T/C) at dose of 20 mg/kg (6/6*). It is filed as functional, Mus musculus.
The subject of assay [20] is P388. The assay is described as follows: In vivo inhibitory activity against P388 murine leukemia cells and the ratio of medium survival time expressed as percent of untreated controls (%T/C) at dose of 12.5 mg/kg (6/6*). It is filed as functional, Mus musculus.
Assay [21] deals with P388. The experiment in a line: In vivo inhibitory activity against P388 murine leukemia cells and the ratio of medium survival time expressed as percent of untreated controls (%T/C) at dose of 3.12 mg/kg (6/6*). It is filed as functional, Mus musculus.
For assay [22], the system named is P388. The assay is described as follows: In vivo inhibitory activity against P388 murine leukemia cells and the ratio of medium survival time expressed as percent of untreated controls (%T/C) at dose of 25 mg/kg (6/6*). The format is functional, Mus musculus.
Assay [23] has as its system P388. The experiment in a line: In vivo inhibitory activity against P388 murine leukemia cells and the ratio of medium survival time expressed as percent of untreated controls (%T/C) at dose of 6.25 mg/kg (6/6*). It is filed as functional, Mus musculus.
Assay [24] deals with P388. The assay is described as follows: In vivo inhibitory activity against P388 murine leukemia cells and the ratio of medium survival time expressed as percent of untreated controls (%T/C) at dose of 80 mg/kg (7/7*). It is filed as functional, Mus musculus.
Assay [25] relates to P388. The experiment in a line: In vivo inhibitory activity against P388 murine leukemia cells and the ratio of medium survival time expressed as percent of untreated controls (%T/C) at doses of 40,20mg/kg (7/7*). The format is functional, Mus musculus.
The subject of assay [26] is P388. The experiment in a line: In vivo inhibitory activity against P388 murine leukemia cells and the ratio of medium survival time expressed as percent of untreated controls (%T/C) at doses of 10,5,2,5 mg/kg (7/7*). It is filed as functional, Mus musculus.

The values below come from ChEMBL document CHEMBL1125231, “Synthesis, peroxidating ability, and antineoplastic evaluation of 1-[(aminoalkyl)amino]-4-hydroxy-10-imino-9-anthracenones” (J Med Chem, 1991).

Values after ≈ are worked out from the molar mass of the structure shown.

Usually T/C stands for the result in the treated group divided by that in the control group, in per cent. A word on the EC50: it is the concentration at which the effect is half-maximal. Lower therefore signals a more potent agent. Consider `O=C1c2ccccc2C(=O)c2c(NCCNCCO)ccc(O)c21`, for which the T/C in the assay on P388 [1] was determined as 100%; with P388 [2] it was 127%; in the assay with P388 [4], 109%; in the assay with P388 [5], 117%. In assay [3], this compound returned an NADH oxidation of 28.9 µM/min. The compound further returned an EC50 in the assay with L1210 of 0.27 µg/mL (≈ 0.827 µM).
For `COc1cccc2c1C(=N)c1c(O)ccc(NCCNCCO)c1C2=O`, the EC50 in the assay with L1210 was determined as 2.8 µg/mL (≈ 7.88 µM).
In the case of `CN(C)CCNc1ccc(O)c2c1C(=O)c1ccccc1C2=O`, the T/C stood at 91% in the assay with P388 [6], 109% in the assay with P388 [7], 100% in the assay on P388 [8] and 117% with P388 [9]. Besides, the NADH oxidation in assay [3] stood at 25.7 µM/min. Also, the EC50 with L1210 was determined as 0.33 µg/mL (≈ 1.06 µM).
Turning to `NCCNc1ccc(O)c2c1C(=O)c1ccccc1C2=O`, in assay [3], the NADH oxidation came to 25.7 µM/min. The compound also had an EC50 with L1210 of 0.24 µg/mL (≈ 0.85 µM).
For `N=C1c2ccccc2C(=O)c2c(NCCNCCO)ccc(O)c21`, in assay [3], the NADH oxidn was 19.3 µM/min. Further, the T/C in the assay with P388 [10] was 130%; with P388 [11] it was 150%; with P388 [12] it was 120%; with P388 [13], 160%. The EC50 with L1210 was 1.43 µg/mL (≈ 4.4 µM).
On to `N=C1c2ccccc2C(=O)c2c(NCCN)ccc(O)c21`, for which the T/C was 55% with P388 [14]; 118% in the assay with P388 [15]; 118% in the assay with P388 [16]; 100% in the assay with P388 [17]; 109% in the assay with P388 [18]; 109% in the assay with P388 [19]. For the same compound, the NADH oxidn in [3] was determined as 20.9 µM/min. The same compound came in with an EC50 in the assay on L1210 of 0.89 µg/mL (≈ 3.16 µM).
`O=C1c2ccccc2C(=O)c2c(NCCNCCO)ccc(NCCNCCO)c21` [AMETANTRONE]: the T/C is 300% in the assay on P388 [20], 190% in the assay on P388 [21], 200% in the assay with P388 [22] and 210% with P388 [23]. In addition, in assay [3], the NADH oxidation came to 28.9 µM/min. This compound also had a 50% effective concentration (EC50) in the assay with L1210 of 0.21 µg/mL (≈ 0.509 µM).
For `CN(C)CCNc1ccc(O)c2c1C(=O)c1ccccc1C2=N`, the T/C stood at 125% with P388 [24], 100% with P388 [25] and 92% in the assay on P388 [26]. The NADH oxidn in [3] stood at 17.7 µM/min. In the assay with L1210, this compound showed an EC50 of 2.21 µg/mL (≈ 7.14 µM).
